High-throughput results deposited in PubChem BioAssay by several laboratories.
The list is not random: actives were taken first. Their share in the collection is about 1%.
FXN GAA850 act: frataxin GAA850 promoter activation. HEK293 lucGAA850 FXN promoter luciferase reporter, 24 h; percent of 10 µM SAHA response. activation, % at 6 µM. hit rate 0.56% among 360,000;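 active = activation above the average of all compounds screened plus 3 SD, cutoff fixed separately per campaign, cut at about 7.5% in these data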;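 also: 0% = DMSO wells and 100% = 10 µM SAHA wells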
GSIS activator: primary screen for activators of insulin secretion dependent on glucose, INS-1E cells, GLuc reporter luminescence | AID 743287 | activation, % at 16.6 µM | hit rate 0.61% among 370,000 | INS-1E GLuc reporter insulin secretion, 2-3 h;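 active = lowest replicate activation of at least 40%, so every replicate reaches that level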;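 also: 0% = median of neutral control wells and 100% = median of IBMX positive control wells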
CaV13 ICDI inh: Disruptors of the CACNA1D IQ motif to Ca2+-dependent inactivation inhibitor domain association, primary screening, Förster resonance energy transfer in intact living …; HEK cells, CFP/YFP FRET ICDI-IQ, plate reader, 10 min; percent FRET-ratio fall versus neutral wells; inhibition, % at 12.3 µM; hit rate 0.098% among 340,000; AID 743397;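 active = mean replicate inhibition of at least 30% and at least 1% of replicates passing that level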;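 also: 0% = median of the neutral control wells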
Xi reactivation: reactivates the inactive X chromosome in mouse fibroblasts; hit rate 0.055% among 360,000; AID 743238; activation, % at 7.58 µM; XiGFP mouse fibroblasts, % GFP-positive cells imaging, 3 d; cells co-treated with 5-aza-dC sensitizer; scaled so ellipticine positive control = 100%;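 active = mean normalized replicate activation at least 10% and every replicate at or above 10%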;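 also: 0% = median of on-plate neutral control wells and 100% = ellipticine 6 µM median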
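Assay system: SV40-immortalized XiGFP fibroblast cells, line 68-5-11; buffer or medium: DMEM plus 5-aza-dC sensitizer; compound: one concentration, pinned; timing: compounds 3 days, fix/stain 15 min at room temperature; benchmarks: positive control ellipticine, 6 µM final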
Starred values were filed as active, the others as inactive; . = no result given; + = active, no number; ! = not confirmed by another sample.

SMILES	FXN GAA850 act	GSIS activator	CaV13 ICDI inh	Xi reactivation
Cc1cc(Oc2cccnc2)ccc1NC(=O)Cc1cn(C)c2ccccc12	.	162*	.	0
COC(=O)[C@@H]1[C@H]2C[C@H]3c4[nH]c5ccccc5c4CCN3C[C@@H]2CC[C@@H]1O	-1	27	-5	0
COC(=O)c1ccccc1NCCO	-2	120*	-14	0
CC(C)c1cc(C(C)C)n2nc(N)nc2n1	3	89*	-4	0
COc1ccc(C2C3=C(CCCC3=O)N(CC(=O)O)C3=C2C(=O)CCC3)cc1Cl	1	23	+	0
O=c1ccc2cc3c4c(c2o1)CCCN4CCC3	0	4	32*	0
Cn1nnnc1Sc1ncnc2scc(-c3ccc(Br)cc3)c12	-2	22	-11	0
COc1cc(CN2[C@@H]3CNC[C@H]2C3c2ccc(/C=C/c3ccccc3)cc2)cc(OC)c1 (some centres not stated)	.	49*!	.	0
N#CCn1c(CCl)nc2ccccc2c1=O	0	5	-4	0
O=C(N[C@H]1CC[C@@H](CCNS(=O)(=O)c2ccccc2)O[C@@H]1CO)c1cccnc1	.	-10	.	1
C[C@@H]1CN([C@H](C)CO)C(=O)CCCn2nncc2CO[C@H]1CN(C)C(=O)Nc1ccnc(N2CCOCC2)c1	0	45*!	-3	0
CCCCc1c(-c2ccccc2OC)ncn1CCc1ccccc1	.	46*	-10	0
CC(C)CCN1C(=O)c2cccc3c(N)ccc(c23)C1=O	7	-6	+	99*
Cc1c(C(=O)OCC(=O)Nc2ccc(S(N)(=O)=O)cc2)oc2c1ccc1ccccc12	1	4	-7	0
CCCCc1c(-c2ccccc2OC)ncn1Cc1ccc(Br)cc1	.	-33	-9	0
CS(=O)(=O)c1ccc2nc(NC(=O)Nc3cccc(Cl)c3)sc2c1	-9	1	-7	.
CC1=NN(C(N)=S)C(=O)C1N=Nc1ccccc1C (configuration not stated)	3	65*	-7	.
C=C1C(=O)C23C(O)C1CCC2C12CCCC(C)(COC(C)=O)C1C(O)C3(O)OC2 (configuration not stated)	-15	162*	-6	2
CCC(=O)N(C)C[C@H]1Oc2cc(C#CCN(C)C)ccc2S(=O)(=O)N([C@H](C)CO)C[C@@H]1C	.	18	.	-1
C[C@@H]1CN([C@H](C)CO)C(=O)Cc2cc(NC(=O)C3CCCCC3)ccc2O[C@H]1CN(C)C(=O)NC1CCCCC1	.	-11	.	0
CS(=O)(=O)c1cnc(-c2ccccc2)nc1Oc1ccc(F)cc1	1	65*	.	.
CC(=O)c1ccc(N2Cc3ccccc3C2=NC(=O)c2cccs2)cc1	4	7	-2	0
CCc1ccc(C(=O)COC(=O)C(Cc2ccccc2)NC(=O)C2CCC(C)CC2)cc1 (configuration not stated)	1	48*	-5	.
O=C(NC1CCCC1)N[C@@H]1CC[C@H](CC(=O)N2CCOCC2)O[C@@H]1CO	.	12	.	1
O=C(NCc1ccccc1)C1Cc2c(-c3cccc(F)c3)ccnc2O1 (configuration not stated)	1	-15	12	0
SMILES	FXN GAA850 act	GSIS activator	CaV13 ICDI inh	Xi reactivation
CC(C)Oc1cccc(C(=O)C2CCCN(C(=O)CCc3cnn(C)c3)C2)c1 (configuration not stated)	4	55*	-6	0
C[C@@H]1CCCCO[C@@H](CN(C)C(=O)Nc2ccc3c(c2)OCO3)[C@H](C)CN([C@H](C)CO)C(=O)c2cc(NS(=O)(=O)c3ccc(F)cc3)ccc2O1	.	-16	.	0
N#CC1=C(N)Oc2n[nH]c(-c3ccccc3)c2C1c1ccncc1 (configuration not stated)	1	.	-3	.
CCC(=O)N[C@@H]1C=C[C@@H](CC(=O)NCCN2CCCCC2)O[C@@H]1CO	.	-2	.	0
COc1ccc2nc(CCN(C)C(=O)C3CCC(=O)N(Cc4cccc(F)c4)C3)[nH]c2c1 (configuration not stated)	2	61*	-2	0
Cc1noc(C)c1NC(=O)Nc1ccc2c(c1)C(=O)N([C@H](C)CO)C[C@H](C)[C@H](CN(C)S(=O)(=O)c1ccc(Cl)cc1)OCCCC[C@H](C)O2	.	1	.	0
COc1ccc(NC(=O)Nc2ccc3c(c2)C(=O)N([C@H](C)CO)C[C@@H](C)[C@@H](CN(C)S(=O)(=O)c2ccc(F)cc2)O3)cc1	.	-26	.	0
Cc1ccc(-c2nc(CS(=O)CC(=O)NC(C)CCc3ccccc3)c(C)o2)cc1 (configuration not stated)	-1	-28	-4	0
C[C@H](CO)N1C[C@H](C)[C@H](CN(C)C(=O)C2CCCCC2)Oc2cc(-c3ccccc3)ccc2S1(=O)=O	.	-43	.	0
N#CCCn1c2ccccc2c2nc3ccccc3nc21	6	41*	-8	.
Cc1nc(NC(=O)c2ccc(-c3cc4ccccc4oc3=O)cc2)ccc1Br	4	9	-7	0
COc1ccc(-c2ccc(-c3noc(-c4ccco4)n3)c(OC)n2)cc1	1	55*	-9	.
Cc1noc(C)c1NC(=O)Nc1ccc2c(c1)C(=O)N([C@@H](C)CO)C[C@H](C)[C@H](CN(C)S(=O)(=O)c1ccc(F)cc1)OCCCC[C@@H](C)O2	.	-5	.	0
CCOC(=O)c1ccccc1NC(=O)c1n[nH]c(=O)c2ccccc12	3	82*	-4	0
COc1ccc(CCN(C)C(=O)COc2cccc(-n3cnnn3)c2)cc1OC	3	83*	-6	0
C[C@H]1CCCCO[C@@H](CN(C)C(=O)C2CCCCC2)[C@@H](C)CN([C@@H](C)CO)C(=O)c2cc(NC(=O)C3CCCCC3)ccc2O1	.	-27	.	0
CCCCn1cnc2c(SCc3ccccc3)nc(N)nc21	7	.	-7	0
CCOc1cc(/C=C/C(=O)Nc2ccc(C(=O)NCCN(CC)CC)cc2)ccc1OCC(C)C	-1	68*	-8	1
COc1ccc(N2CCN(c3ccc(NC(=O)C4CCCCC4)cc3C#N)CC2)cc1	2	51*	0	.
CCN(C[C@H]1N[C@@](C)(C(=O)OC)[C@H]2C(=O)N(C)C(=O)[C@@H]12)C(=O)Nc1ccccc1	-1	.	-3	0
CC1(C)SC2c3ccccc3C(=O)N2[C@@H]1C(=O)NC1CC1 (some centres not stated)	-1	42*	-2	0
Cc1cccn2cc(CCNS(=O)(=O)c3cccs3)nc12	4	42*	-5	3
